Test results reported in ChEMBL document CHEMBL4118076, “Azide-alkyne cycloaddition towards 1H-1,2,3-triazole-tethered gatifloxacin and isatin conjugates: Design, synthesis and in vitro anti-mycobacterial evaluation” (Eur J Med Chem, 2017).
In brackets after ≈: the same amount, converted by molar mass.

How the values were obtained:
[1] = tested on: Mycobacterium tuberculosis; experiment: Antimycobacterial activity against Mycobacterium tuberculosis H37Rv after 3 to 7 days by rapid direct susceptibility test; assay type: functional
In short: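 Two-fold DMSO dilutions, 0.0125 to 200 μg/mL for H37Rv and 0.062 to 128 μg/mL for the MDR strain (resistant to INH, RIF and ethambutol), mixed with suspension containing 4×10^-3 mg cells. Sealed plates incubated at 37 °C in a wet box. Growth was read visually under high magnification at 3 days and again 7 days later. MIC is the lowest concentration giving complete growth inhibition.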

[2] = Cytotoxicity against African green monkey Vero cells assessed as reduction in cell viability after 72 hrs by MTT assay; assay type: cell-based; settings: chlorocebus sabaeus
In short: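 VERO cells kept in MEM with Earle's salts + 10% FBS, 37 °C, 5% CO2; seeded 1×10^4 cells/well, recovered 24 h, then medium swapped for assay medium with compound (DMSO-dissolved, 1000 to 4 μg/mL) or drug-free. Viability by MTT after 72 h exposure; CC50 calculated by Bliss analysis.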

[3] = tested on: Mycobacterium tuberculosis; experiment: Potency index, ratio of gatifloxacin MIC90 to compound MIC90 for Mycobacterium tuberculosis H37Rv; assay type: functional
[4] = tested on: Mycobacterium tuberculosis; experiment: Potency index, ratio of rifampicin MIC90 to compound MIC90 for Mycobacterium tuberculosis H37Rv; assay type: functional

| Compound | MIC90 [1] | CC50 at 72 h [2] | Ratio [3] | Ratio [4] |
| --- | --- | --- | --- | --- |
| CO/N=C1\C(=O)N(CCn2cc(CN3CCN(c4c(F)cc5c(=O)c(C(=O)O)cn(C6CC6)c5c4OC)CC3C)nn2)c2ccc(F)cc21 (centres undefined) | 0.2 mg/L (≈ 0.296 µM) | 7.8 mg/L (≈ 11.5 µM) |  |  |
| COc1c(N2CCN(Cc3cn(CCN4C(=O)C(=O)c5cc(C)ccc54)nn3)C(C)C2)c(F)cc2c(=O)c(C(=O)O)cn(C3CC3)c12 (centres undefined) | 1.56 mg/L (≈ 2.42 µM) | 250 mg/L (≈ 388 µM) |  |  |
| COc1c(N2CCN(Cc3cn(CCN4C(=O)C(=O)c5cc(F)ccc54)nn3)C(C)C2)c(F)cc2c(=O)c(C(=O)O)cn(C3CC3)c12 (centres undefined) | 0.78 mg/L (≈ 1.2 µM) | 125 mg/L (≈ 193 µM) |  |  |
| CO/N=C1\C(=O)N(CCn2cc(CN3CCN(c4c(F)cc5c(=O)c(C(=O)O)cn(C6CC6)c5c4OC)CC3C)nn2)c2ccc(Cl)cc21 (centres undefined) | 0.1 mg/L (≈ 0.144 µM) | 7.8 mg/L (≈ 11.3 µM) | 4 - 8 | 4 - 8 |
| NNC(=O)c1ccncc1 [ISONIAZID] | 0.05 mg/L (≈ 0.365 µM) |  |  |  |
| CO/N=C1\C(=O)N(CCn2cc(CN3CCN(c4c(F)cc5c(=O)c(C(=O)O)cn(C6CC6)c5c4OC)CC3C)nn2)c2ccc(C)cc21 (centres undefined) | 1.56 mg/L (≈ 2.32 µM) | 31.2 mg/L (≈ 46.4 µM) |  |  |
| COc1c(N2CCN(Cc3cn(CCN4C(=O)/C(=N\O)c5cc(Cl)ccc54)nn3)C(C)C2)c(F)cc2c(=O)c(C(=O)O)cn(C3CC3)c12 (centres undefined) | 0.78 mg/L (≈ 1.15 µM) | 31.2 mg/L (≈ 45.9 µM) |  |  |
| COc1c(N2CCN(Cc3cn(CCN4C(=O)/C(=N\O)c5cc(C)ccc54)nn3)C(C)C2)c(F)cc2c(=O)c(C(=O)O)cn(C3CC3)c12 (centres undefined) | 6.25 mg/L (≈ 9.49 µM) | 62.5 mg/L (≈ 94.9 µM) |  |  |
| CO/N=C1\C(=O)N(CCn2cc(CN3CCN(c4c(F)cc5c(=O)c(C(=O)O)cn(C6CC6)c5c4OC)CC3C)nn2)c2ccccc21 (centres undefined) | 0.78 mg/L (≈ 1.18 µM) | 62.5 mg/L (≈ 94.9 µM) |  |  |
| CO[C@H]1/C=C/O[C@@]2(C)Oc3c(C)c(O)c4c(O)c(c(/C=N/N5CCN(C)CC5)c(O)c4c3C2=O)NC(=O)/C(C)=C\C=C\[C@H](C)[C@H](O)[C@@H](C)[C@@H](O)[C@@H](C)[C@H](OC(C)=O)[C@@H]1C [RIFAMPIN] | 0.39 mg/L (≈ 0.474 µM) |  |  |  |
| COc1c(N2CCN(Cc3cn(CCN4C(=O)C(=O)c5cc(Cl)ccc54)nn3)C(C)C2)c(F)cc2c(=O)c(C(=O)O)cn(C3CC3)c12 (centres undefined) | 0.39 mg/L (≈ 0.587 µM) | 62.5 mg/L (≈ 94.1 µM) |  |  |
| COc1c(N2CCNC(C)C2)c(F)cc2c(=O)c(C(=O)O)cn(C3CC3)c12 (centres undefined) [GATIFLOXACIN] | 0.78 mg/L (≈ 2.08 µM) |  |  |  |
| COc1c(N2CCN(Cc3cn(CCN4C(=O)/C(=N\O)c5ccccc54)nn3)C(C)C2)c(F)cc2c(=O)c(C(=O)O)cn(C3CC3)c12 (centres undefined) | 3.12 mg/L (≈ 4.84 µM) | 250 mg/L (≈ 388 µM) |  |  |
| COc1c(N2CCN(Cc3cn(CCN4C(=O)C(=O)c5ccccc54)nn3)C(C)C2)c(F)cc2c(=O)c(C(=O)O)cn(C3CC3)c12 (centres undefined) | 1.56 mg/L (≈ 2.48 µM) | 125 mg/L (≈ 199 µM) |  |  |
| COc1c(N2CCN(Cc3cn(CCN4C(=O)/C(=N\O)c5cc(F)ccc54)nn3)C(C)C2)c(F)cc2c(=O)c(C(=O)O)cn(C3CC3)c12 (centres undefined) | 1.56 mg/L (≈ 2.35 µM) | 7.8 mg/L (≈ 11.8 µM) |  |  |
